The list is not random: actives were taken first. Their share in the collection is about 3.5%.
MrgX1 ag – agonists of human MrgX1 receptor; B-score at 10 µM; actives 0.44% (n = 310,000); AID 588627; Q96LB2; MrgX1-HEK293 cells, Fluo-4 calcium fluorescence, agonist mode; active compounds read high;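 active = calcium response B-score plate-corrected fluorescence ratio at least 3 library SD, with starting fluorescence B-score inside 5 SD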
Target sequence (Q96LB2 whole entry, looked up): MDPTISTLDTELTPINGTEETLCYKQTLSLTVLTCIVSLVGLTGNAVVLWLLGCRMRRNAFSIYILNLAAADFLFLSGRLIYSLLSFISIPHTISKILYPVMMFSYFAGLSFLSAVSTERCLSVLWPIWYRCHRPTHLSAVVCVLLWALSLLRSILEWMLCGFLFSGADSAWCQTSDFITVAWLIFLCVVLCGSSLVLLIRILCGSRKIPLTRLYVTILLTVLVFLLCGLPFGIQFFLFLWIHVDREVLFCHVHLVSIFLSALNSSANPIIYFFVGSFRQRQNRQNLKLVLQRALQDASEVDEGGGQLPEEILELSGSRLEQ
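Material: MrgX1-expressing HEK293 cells; input: 15,000 cells per well; doses: test compound given as first of three sequential additions; schedule: overnight plating before 1 h dye loading; technique: Fluo-4 NW calcium-flux fluorescence, kinetic read; evaluation: baseline-normalised fluorescence change ratio, B-scored; control set: plate-wise positive and negative controls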
RGS4 block – human RGS4 inhibition | B-score at 10 µM | actives 0.45% (n = 310,000) | HEK293 M3R/RGS4 inducible, Fluo-4 calcium flux; active compounds read high; triggered by carbachol at its EC20;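 active = B-score, a plate-corrected calcium signal, over three deviations above library mean, with baseline fluorescence within five deviations of library mean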;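 note: RGS4 expression induced by doxycycline in cells with stable M3 receptor; B-score is computed from the integrated fluorescence ratio over baseline after carbachol; higher B-score means a larger calcium signal and so more RGS4 inhibition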
Target sequence (P49798 whole entry, looked up): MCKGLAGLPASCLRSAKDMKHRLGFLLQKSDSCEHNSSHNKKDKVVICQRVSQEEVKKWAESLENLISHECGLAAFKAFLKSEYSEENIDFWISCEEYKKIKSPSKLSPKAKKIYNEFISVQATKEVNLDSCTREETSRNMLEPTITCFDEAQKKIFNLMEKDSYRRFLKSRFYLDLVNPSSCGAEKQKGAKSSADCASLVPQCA
RGS4 pot – RGS4 potentiation or activation; HEK293 M3R/inducible RGS4, carbachol calcium flux Fluo4; active compounds read low; B-score at 10 µM; actives 0.92% (n = 310,000); AID 463111;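 active = B-score of the integrated calcium signal more than 4 SD below the library mean, with starting fluorescence not abnormally high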;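 note: negative B-score means reduced calcium response which marks RGS4 activation or potentiation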
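System: HEK293 FlpIn-TREx cells, stable M3R, doxycycline-inducible RGS4. Timing: overnight RGS4 induction, 30 min dye load 37 °C, 20 min compound RT. Also added: carbachol, ECmax concentration. Measured by: Fluo4 fluorescence kinetic imaging of calcium. Evaluation: integrated calcium ratio converted to B score.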
MrgX1 PAM – allosterically activates human MrgX1 receptor signaling. B-score at 10 µM. MrgX1-HEK293, Fluo-4 calcium flux, FDSS; active compounds read high. actives 0.63% (n = 310,000). Q96LB2;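 active = plate-corrected calcium response at least 3 library SD above typical, normal starting fluorescence, not activating the receptor alone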;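 note: compound read alongside a low EC10 to EC30 dose of BAM8-22 agonist; peak minus trough fluorescence over baseline measured at the second addition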
MrgX1 antag – antagonists of human MrgX1 receptor. actives 1.3% (n = 310,000). Q96LB2. B-score at 10 µM. MRGX1-HEK293 calcium flux, Fluo-4, BAM8-22 antagonism; active compounds read low;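 active = calcium-response B-score plate-corrected more than 3 library SD below zero, starting fluorescence within 5 deviations, no agonist response on first addition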;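 note: peak minus trough fluorescence over baseline after final BAM8-22 challenge near maximal dose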
MrgX1 ant reconf – reconfirmed antagonist of human MrgX1 receptor signaling; MrgX1-HEK293, BAM8-22 calcium flux, Fluo-4; active compounds read low; shares compounds with MrgX1 antag; remaining BAM8-22 calcium response % of control (active compounds read low), % at 10 µM; actives 19% (n = 2,300);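 active = remaining agonist calcium response no higher than 100% minus 3 SD of agonist-only control wells, with starting fluorescence near control levels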;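 note: agonist BAM8-22 given at a near maximal EC90 to ECmax level; peak minus minimum fluorescence divided by baseline after agonist addition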
HEK293 Ca flux – counter-screen for MrgX1 antagonists: effect in parental HEK293 cells. shares compounds with MrgX1 antag. Fluo-4 calcium fluorescence, FDSS. fluorescence ratio F(max-min)/F0 at 10 µM. actives 2% (n = 4,000). AID 624111;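 active = duplicate-averaged calcium fluorescence ratio at least three times the standard deviation of buffer wells, a nonspecific response in parental cells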
HEK293 Ca counter – counter-screen for MrgX1 allosteric activators: effect in parental HEK293 cells. fluorescence ratio F(max-min)/F0 at 10 µM. parental HEK293 calcium flux, Fluo-4 fluorescence ratio; active compounds read high. shares compounds with MrgX1 antag. actives 0.4% (n = 4,000);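 active = calcium fluorescence ratio, averaged over duplicates, at least 3 SD of the buffer-well ratio, meaning a nonspecific response in receptor-free cells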;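 note: untransfected parental HEK293 lacking MrgX1 used as counterscreen for MrgX1 allosteric activators; fluorescence change taken during the second addition on a kinetic imager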
HEK293 Ca cntr2 – MrgX1 activator counter-screen hit in parental HEK293 cells; shares compounds with MrgX1 antag; Fluo-4 calcium fluorescence (FDSS); active compounds read high; fluorescence ratio F(max-min)/F0 at 10 µM; actives 8.7% (n = 4,000); AID 624115;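 active = calcium fluorescence ratio at least three times the spread of buffer wells, meaning a non-specific response in parental cells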
* hit, by the source's call; i = inactive; x = no result given.

SMILES	MrgX1 ag	RGS4 block	RGS4 pot	MrgX1 PAM	MrgX1 antag	MrgX1 ant reconf	HEK293 Ca flux	HEK293 Ca counter	HEK293 Ca cntr2
O=S(=O)(NC1c2cccc3cccc(c23)C1Sc1ncccn1)c1ccc(Cl)cc1 (stereo not given)	i	i	i	i	-4.7*	i	i	i	i
COc1ccc(OC)c(NC(=O)CN(Cc2ccccc2)S(C)(=O)=O)c1	i	i	i	i	-9.1*	i	i	i	i
COc1ccc(OC)c(-c2csc(NC(=O)CSCc3c(C)noc3C)n2)c1	i	i	i	i	i	x	x	x	x
CC(NC(=O)C1CCC(CNS(=O)(=O)c2ccccc2)CC1)c1ccc2c(c1)OCCO2 (stereo not given)	i	i	i	i	i	x	x	x	x
Cc1ccc(NC(=O)COC(=O)C2CCC2)cc1S(=O)(=O)N1CCCCC1	i	i	i	i	-5.4*	84%*	i	i	i
O=C(CSc1nnc(CN2CCCCCC2=O)n1-c1ccccn1)NCC(F)(F)F	i	i	i	i	-4.6*	i	i	i	i
CN1CCOCCOCCN(C)C1=O	i	i	i	i	-4.6*	i	i	i	i
COc1ccc(/C=C/c2nc3cc(-c4ccccc4)ccc3o2)cc1O	i	i	i	i	-4.5*	i	i	i	i
Cc1cccc(N(C)c2cc(C)nc3ncnn23)c1	i	i	i	i	i	x	x	x	x
CCOC(=O)/C(C#N)=C/c1c[nH]c2ccccc12	i	i	i	i	i	x	x	x	x
Cc1ccc(C(=O)NNC(=O)c2csc(N3CCOCC3)n2)s1	i	i	i	i	i	x	x	x	x
Cc1sc(NC(=O)c2ccccc2)c(C(c2ccccn2)N2CCN(CCO)CC2)c1C (stereo not given)	i	i	i	i	-4.5*	i	i	i	i
O=C(NC1CCc2ccccc21)c1cc(COc2cncc(Cl)c2)on1 (stereo not given)	i	i	i	i	i	x	x	x	x
CC1CCN(C(=O)C2CCC(CNS(=O)(=O)c3cccc4cccnc34)CC2)CC1 (stereo not given)	i	i	i	i	-5.3*	i	i	i	i
O=C(Nc1ccccc1)c1ccc2nc(-c3ccco3)c(-c3ccco3)nc2c1	i	i	i	i	-4.6*	79%*	i	i	i
Cc1ccc(NS(=O)(=O)c2ccc(N3C(=O)CCC3=O)cc2)cc1	i	i	i	i	-5.4*	i	i	i	i
Cc1cc(C)c(NC(=O)C2CCN(c3cnccn3)CC2)c(C)c1	i	i	i	i	-6.1*	i	i	i	i
NC(=O)c1cc([N+](=O)[O-])c(Cl)cc1NCc1cccnc1	i	x	x	i	i	x	x	x	x
COc1ccccc1CN1C[C@@H]2C[C@@H](c3[nH]c4c(C)cccc4c3C)N3CCC[C@@]23C1=O	i	i	i	i	i	x	x	x	x
COc1cc2cc(C(=O)O)[nH]c2c(OC)c1OC	i	i	i	i	-5.7*	i	i	i	i
COC(=O)c1ccccc1NC(=O)N1CCN(Cc2ccco2)CC1	i	i	i	i	i	x	x	x	x
CCOC(=O)CCc1c(C)nc2cc(C3CCCN(C(=O)OC(C)(C)C)C3)[nH]n2c1=O (stereo not given)	i	x	x	i	-5.4*	i	i	i	i
Cc1cccc(NC(=O)CCN2CCN(C/C=C/c3ccccc3)CC2)c1	i	i	i	i	-6.1*	i	i	i	i
Cc1cc(C)n2c(=O)c3ccc(Cl)cc3nc2c1C#N	i	i	i	i	-5.8*	i	i	i	i
O=C(CN1C(=O)N/C(=C\c2ccccc2OCc2ccc(C(=O)O)cc2)C1=O)Nc1ccccc1F	i	i	i	i	i	x	x	x	x
SMILES	MrgX1 ag	RGS4 block	RGS4 pot	MrgX1 PAM	MrgX1 antag	MrgX1 ant reconf	HEK293 Ca flux	HEK293 Ca counter	HEK293 Ca cntr2
O=C(Nc1ccccc1F)C(=O)c1cn(CC(=O)N2CCCCC2)c2ccccc12	i	i	i	i	-5*	i	i	i	i
Cc1cccc2cc3c(N)c(C(=O)N4CCOCC4)sc3nc12	i	i	i	i	-5.1*	i	i	i	48*
CCOC(=O)c1c(NC(=S)NCC2CCCO2)sc(C)c1C (stereo not given)	i	i	i	i	i	x	x	x	x
COc1ccc(Cl)cc1NC(=O)C1CCN(S(C)(=O)=O)CC1	i	i	i	i	i	x	x	x	x
Cc1ccc(N(C(=O)CNC(=O)c2cccs2)C(C(=O)NC2CCCC2)c2ccncc2)cc1 (stereo not given)	i	i	i	i	i	x	x	x	x
CCNC(=S)N/N=C/c1cccc(C)c1	i	i	i	i	i	x	x	x	x
CCc1ccc(S(=O)(=O)/N=C2\C=C(Nc3ccc(C(=O)O)cc3)C(=O)c3ccccc32)cc1	i	i	i	i	-7.7*	85%*	i	i	i
CC(C)c1ccc(C2NC(=O)c3ccccc3O2)cc1 (stereo not given)	i	i	i	i	i	x	x	x	x
Cc1ccc(O)c(NC(=S)NC(=O)Cc2ccc(Cl)cc2)c1	i	i	-7.5*	i	-24*	27%*	i	i	i
CCOc1ccc(CCNC(=O)C2CCCN(c3ncnc4c3nc3n4CCCCC3)C2)cc1 (stereo not given)	i	i	i	i	i	x	x	x	x
Cc1ccc(N2CCN(Cc3ccccc3)CC2=O)c(C)c1	i	i	i	i	i	x	x	x	x
CC1(C)CC(=O)c2sc(NS(C)(=O)=O)nc2C1	i	i	i	i	i	x	x	x	x
C=CCn1c(-c2ccc(S(=O)(=O)N3CCOCC3)cc2)csc1=Nc1ccccc1	i	i	i	i	-7.9*	i	i	i	i
O=C(Cc1cccs1)N1CCCC(c2nc3c(nnn3Cc3ccc(F)cc3)c(=O)[nH]2)C1 (stereo not given)	i	i	i	i	i	x	x	x	x
